ChEMBL document CHEMBL1154403, “Serotypes, Clones, and Mechanisms of Resistance of Erythromycin-Resistant Streptococcus pneumoniae Isolates Collected in Spain” (2007)
In brackets after ≈: the same amount, converted by molar mass.

What was measured:
Type in all cases: functional
Streptococcus pneumoniae [1] = assay: Antibacterial activity against erythromycin-resistant Streptococcus pneumoniae assessed as percent resistant isolates by CLSI breakpoint method
Streptococcus pneumoniae [2] = assay: Antibacterial activity against erythromycin-resistant Streptococcus pneumoniae by microdilution method
Outline: (§1)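 Broth microdilution MICs per CLSI on all 125 erythromycin-resistant pneumococcal isolates, using Mueller-Hinton broth with 2 to 5% lysed horse blood in prepared panels. Example ranges: erythromycin 0.25 to 32 μg/ml, clindamycin 0.25 to 0.5 μg/ml, penicillin 0.03 to 8 μg/ml, telithromycin 0.015 to 32 μg/ml (separate panel). Quality control strain: S. pneumoniae ATCC 49619.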

Streptococcus pneumoniae [3] = assay: Antibacterial activity against erythromycin-resistant Streptococcus pneumoniae assessed as percent resistant isolates by microdilution method; outline: as §1
Streptococcus pneumoniae [4] = assay: Antibacterial activity against erythromycin-resistant Streptococcus pneumoniae assessed as percent sensitive isolates by CLSI breakpoint method
Streptococcus pneumoniae [5] = assay: Antibacterial activity against constitutive macrolide-lincosamide-streptogramin B-resistant Streptococcus pneumoniae isolates by double-disk diffusion method
Outline: (§2)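 Macrolide resistance phenotype assigned by double-disk diffusion with erythromycin (15 μg) and clindamycin (2 μg) disks placed 12 mm apart, edge to edge. After incubation, a flattened clindamycin zone next to the erythromycin disk (D zone) marked inducible resistance. A conserved clindamycin zone marked the M phenotype.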

Streptococcus pneumoniae [6] = assay: Antibacterial activity against inducible macrolide-lincosamide-streptogramin B-resistant Streptococcus pneumoniae isolates by double-disk diffusion method; outline: as §2
Streptococcus pneumoniae [7] = assay: Antibacterial activity against macrolide-resistant Streptococcus pneumoniae isolates by double-disk diffusion method; outline: as §2
Streptococcus pneumoniae [8] = assay: Antibacterial activity against inducible macrolide-lincosamide-streptogramin B-resistant Streptococcus pneumoniae expressing erm(B) and tet(M) genes assessed as percent resistant isolates by broth microdilution method; outline: as §1
Streptococcus pneumoniae [9] = assay: Antibacterial activity Streptococcus pneumoniae expressing erm(B) and/or mef genes at 0.25 ug/ml by broth microdilution method
Outline: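 Clinical erythromycin-resistant pneumococcal isolates identified by bile solubility and optochin susceptibility. MICs were determined by CLSI broth microdilution in Mueller-Hinton broth with 2 to 5% lysed horse blood, using commercial prepared panels; telithromycin was tested on a separate panel across 0.015 to 32 μg/ml. S. pneumoniae ATCC 49619 served as quality control.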

SMILES	CLSI resistance breakpoint (MIC) (Streptococcus pneumoniae [1])	MIC (Streptococcus pneumoniae [2]) [µg/mL]	MIC50 (Streptococcus pneumoniae [2]) [µg/mL]	MIC90 (Streptococcus pneumoniae [2]) [µg/mL]	Activity (Streptococcus pneumoniae [3]) [%]	Activity (Streptococcus pneumoniae [4])	MIC (Streptococcus pneumoniae [5]) [µg/mL]	MIC (Streptococcus pneumoniae [6]) [µg/mL]	MIC (Streptococcus pneumoniae [7]) [µg/mL]	Activity (Streptococcus pneumoniae [8]) [%]	Activity (Streptococcus pneumoniae [9]) [%]
C[C@H]1COc2c(N3CCN(C)CC3)c(F)cc3c(=O)c(C(=O)O)cn1c23.C[C@H]1COc2c(N3CCN(C)CC3)c(F)cc3c(=O)c(C(=O)O)cn1c23.O [LEVOFLOXACIN]	>=8 ug ml-1	> 4	1	1	4	<=2 ug ml-1					
CCC[C@@H]1C[C@@H](C(=O)N[C@@H]([C@H]2O[C@H](SC)[C@H](O)[C@@H](O)[C@H]2O)[C@H](C)Cl)N(C)C1 [CLINDAMYCIN]	>=1 ug ml-1	> 0.5	> 0.5	> 0.5	87.2	<=0.25 ug ml-1	> 0.5	> 0.5	≤ 0.25		
CN[C@H](CC(C)C)C(=O)N[C@H]1C(=O)N[C@@H](CC(N)=O)C(=O)N[C@H]2C(=O)N[C@H]3C(=O)N[C@H](C(=O)N[C@H](C(=O)O)c4cc(O)cc(O)c4-c4cc3ccc4O)[C@H](O)c3ccc(c(Cl)c3)Oc3cc2cc(c3O[C@@H]2O[C@H](CO)[C@@H](O)[C@H](O)[C@H]2O[C@H]2C[C@](C)(N)[C@H](O)[C@H](C)O2)Oc2ccc(cc2Cl)[C@H]1O [VANCOMYCIN]		1 (≈ 0.69 µM)	≤ 0.25	1 (≈ 0.69 µM)	0	<=1 ug ml-1					
CN(C)[C@@H]1C(O)=C(C(N)=O)C(=O)[C@@]2(O)C(O)=C3C(=O)c4c(O)cccc4[C@@](C)(O)[C@H]3C[C@@H]12 [TETRACYCLINE]	>=8 ug ml-1	> 4	> 4	> 4	77.6	<=2 ug ml-1				90	
COc1c(N2C[C@@H]3CCCN[C@@H]3C2)c(F)cc2c(=O)c(C(=O)O)cn(C3CC3)c12 [MOXIFLOXACIN]		> 1	≤ 0.25	≤ 0.25	2.4						
O=C(N[C@H](CO)[C@H](O)c1ccc([N+](=O)[O-])cc1)C(Cl)Cl [CHLORAMPHENICOL]	>=8 ug ml-1	> 8	2 (≈ 6.19 µM)	> 8	34.4	<=4 ug ml-1					
CO[C@@H]1[C@@H](O[C@@H]2O[C@H](C)[C@@H](O[C@H]3C[C@@](C)(O)[C@@H](OC(=O)CC(C)C)[C@H](C)O3)[C@H](N(C)C)[C@H]2O)[C@@H](CC=O)C[C@@H](C)[C@@H](O)/C=C/C=C/C[C@@H](C)OC(=O)C[C@H]1OC(C)=O [JOSAMYCIN]	>=4 ug ml-1	> 2	> 2	> 2	87.2	<=1 ug ml-1	> 2	> 2	≤ 0.5		
CO/N=C(\C(=O)N[C@@H]1C(=O)N2C(C(=O)O)=C(COC(C)=O)CS[C@H]12)c1csc(N)n1 [CEFOTAXIME]	>=4 ug ml-1	≤ 0.06	0.25 (≈ 0.549 µM)	0.5 (≈ 1.1 µM)	0.8	<=1 ug ml-1					
CC[C@H]1OC(=O)[C@H](C)[C@@H](O[C@H]2C[C@@](C)(OC)[C@@H](O)[C@H](C)O2)[C@H](C)[C@@H](O[C@@H]2O[C@H](C)C[C@H](N(C)C)[C@H]2O)[C@](C)(O)C[C@@H](C)CN(C)[C@H](C)[C@@H](O)[C@]1(C)O [AZITHROMYCIN]	>=2 ug ml-1	> 4	> 4	> 4	100	<=0.5 ug ml-1					
CC[C@H]1OC(=O)[C@H](C)[C@@H](O[C@H]2C[C@@](C)(OC)[C@@H](O)[C@H](C)O2)[C@H](C)[C@@H](O[C@@H]2O[C@H](C)C[C@H](N(C)C)[C@H]2O)[C@](C)(O)C[C@@H](C)C(=O)[C@H](C)[C@@H](O)[C@]1(C)O [ERYTHROMYCIN]	>=1 ug ml-1		> 32	> 32	100	<=0.25 ug ml-1	> 32	≥ 4	2 (≈ 2.73 µM)		
CC[C@H]1OC(=O)[C@H](C)C(=O)[C@H](C)[C@@H](O[C@@H]2O[C@H](C)C[C@H](N(C)C)[C@H]2O)[C@](C)(OC)C[C@@H](C)C(=O)[C@H](C)[C@H]2N(CCCCn3cnc(-c4cccnc4)c3)C(=O)O[C@]12C [TELITHROMYCIN]	>=4 ug ml-1	0.03 (≈ 0.0369 µM)	0.03 (≈ 0.0369 µM)	0.25 (≈ 0.308 µM)	0	<=1 ug ml-1					90
